An excerpt weighted towards active compounds, which were near 2.3% of everything screened.
MCL1-BIM inh: inhibitors of MCL1 binding to BIM-BH3, primary screen, biochemical, fluorescence polarization; Induced myeloid leukemia cell differentiation protein Mcl-1 (Homo sapiens), Q07820; GST-MCL1 / FITC-Bim-BH3 fluorescence polarization; inhibition, % at 10.9 µM; 320,000 compounds, 0.68% hits; AID 2057, 2009;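 active = inhibition above the mean inhibition of all tested compounds plus 3 SD, set per campaign, cut at about 40% in these data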;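 note: 0% = DMSO wells and 100% = unlabeled Bim-BH3 peptide control; higher means more loss of mP so more displacement of Bim peptide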
Mcl1 Bid PPI: Mcl-1/Bid binding inhibitors, primary screen, biochemical, TR-FRET, 1536-well; Induced myeloid leukemia cell differentiation protein Mcl-1 (Homo sapiens), Q07820; TR-FRET Mcl-1/Bid-Dy647 peptide binding; inhibition, % at 21.7 µM; 220,000 compounds, 0.97% hits; AID 1021, 2008;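 active = compounds that cut the binding signal by more than half at the single screening dose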;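 note: His-tagged Mcl-1 with europium anti-His antibody binding Bid BH3 peptide; 0% = Mcl-1 plus peptide wells and 100% = peptide-only wells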
Mcl1-Noxa inh: Mcl-1/Noxa binding inhibitors, primary screen, biochemical, TR-FRET, 1536-well | TR-FRET Mcl-1/Noxa peptide binding, 2 h | inhibition, % at 21.7 µM | 220,000 compounds, 1.5% hits | AID 1022, 2008;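 active = compounds that cut the protein-peptide binding signal by more than 50% relative to plate controls in a single-dose test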;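 note: His-tagged Mcl-1 with rhodamine Noxa BH3 peptide and terbium anti-His antibody; 0% = Mcl-1 plus Noxa peptide wells and 100% = peptide-only wells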
Pemphigus Ab inh: inhibitors of pemphigus antibody binding to DSG3, primary screen, biochemical, bead-based, flow cytometry, scFv-GFP | Desmoglein-3 (Homo sapiens), P32926 | DSG3-coupled beads, scFv-anti-DSG3-GFP binding; active compounds read low | binding (percent of control), % at 10 µM | 310,000 compounds, 0.48% hits | AID 588358, 2011;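 active = binding more than 3 SD below its plate's average and above zero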;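 note: hits lower antibody fragment binding to DSG3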
Target sequence (P32926 whole entry, looked up, the tested form may be a part): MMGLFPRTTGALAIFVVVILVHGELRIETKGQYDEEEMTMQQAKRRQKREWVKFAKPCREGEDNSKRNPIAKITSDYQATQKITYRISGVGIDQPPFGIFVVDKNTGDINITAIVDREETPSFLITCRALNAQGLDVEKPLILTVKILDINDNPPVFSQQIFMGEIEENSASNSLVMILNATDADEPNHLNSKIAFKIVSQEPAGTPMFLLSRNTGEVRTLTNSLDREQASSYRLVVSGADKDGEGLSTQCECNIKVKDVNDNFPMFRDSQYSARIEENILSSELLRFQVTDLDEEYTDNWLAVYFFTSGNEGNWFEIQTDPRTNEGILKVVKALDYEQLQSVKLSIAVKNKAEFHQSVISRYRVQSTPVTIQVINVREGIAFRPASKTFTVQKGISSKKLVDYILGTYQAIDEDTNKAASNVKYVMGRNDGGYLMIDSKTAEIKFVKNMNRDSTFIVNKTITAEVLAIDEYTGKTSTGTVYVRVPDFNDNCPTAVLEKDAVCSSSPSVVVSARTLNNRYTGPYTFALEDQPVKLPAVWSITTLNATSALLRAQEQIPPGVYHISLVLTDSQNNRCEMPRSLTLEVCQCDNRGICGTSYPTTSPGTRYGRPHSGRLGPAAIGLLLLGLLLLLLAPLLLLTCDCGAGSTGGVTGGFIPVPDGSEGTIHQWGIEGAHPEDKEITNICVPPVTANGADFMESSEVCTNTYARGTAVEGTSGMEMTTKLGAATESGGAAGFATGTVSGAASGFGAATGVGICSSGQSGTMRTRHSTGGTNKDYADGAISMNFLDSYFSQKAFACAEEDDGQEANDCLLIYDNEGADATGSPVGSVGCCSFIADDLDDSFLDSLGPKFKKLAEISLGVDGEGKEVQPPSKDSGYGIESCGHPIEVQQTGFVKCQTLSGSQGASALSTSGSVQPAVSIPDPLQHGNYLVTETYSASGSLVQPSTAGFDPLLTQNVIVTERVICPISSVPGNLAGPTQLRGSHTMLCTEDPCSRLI
Mcl-1 Bim block: inhibitors of Bim peptide binding to Mcl-1, primary screen, biochemical, bead-based flow cytometry, multiplex | Induced myeloid leukemia cell differentiation protein Mcl-1 (Homo sapiens), Q07820 | Bim peptide-Mcl-1 binding | inhibition, % at 10 µM | 190,000 compounds, 0.1% hits | AID 1009, 2008; in the data active = inhibition above about 40%;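 note: 0% = no compound tracer wells and 100% = peptide blocker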
T cell modulator: modulators of CD8 T cell-vesicle binding, primary screen, mouse 2C CD8+ T cells, flow cytometry | 2C CD8+ T cell-vesicle binding; active compounds read low | response (vesicle binding), % at 7 µM | 330,000 compounds, 0.068% hits | AID 2052, 2009;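 active = response, share of CD8 T cells binding vesicles, and their 90th percentile fluorescence all below set limits, cut at about 80% in these data, passing the limit was not always enough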;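 note: values below 100% mean blocked vesicle binding to the CD8+ T cells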
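Read-out – percent CD8+ FL2 mean versus row control · System – murine 2C transgenic CD8+ T lymphocytes · Times – 1.5 h cell–vesicle binding at 37 °C, then 20 min icy labelling · Control set – naked vesicles low, QL9 vesicles with vehicle high · Detection – cytometric PE anti-B7-1 and Alexa647 anti-CD8 signals after 1% paraformaldehyde fixation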
BCLXL inh confirm: Bcl-xL inhibitors blocking Bim BH3 binding, confirmation, counter-screen for MCL1 inhibitor project, biochemical, fluorescence polarization; shares compounds with MCL1-BIM inh; GST-Bcl-xL / FITC-Bim BH3 peptide FP binding; inhibition, % at 10.9 µM; 1,700 compounds, 54% hits; AID 2166, 2009;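 active = inhibition above a cutoff equal to the mean inhibition of all tested compounds plus 3 SD, cut at about 30% in these data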;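 note: 0% = DMSO wells and 100% = unlabeled Bim BH3 control peptide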
MCL1 inh confirm: inhibitors of MCL1 binding to BIM-BH3, confirmation, biochemical, fluorescence polarization, triplicate; inhibition, % at 10.9 µM; 1,700 compounds, 61% hits; shares compounds with MCL1-BIM inh; AID 2168, 2009; GST-MCL1 / FITC-Bim-BH3 fluorescence polarization;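 active = inhibition above the average of all tested compounds plus 3 SD, cut at about 40% in these data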;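 note: 0% = DMSO wells and 100% = unlabeled Bim-BH3 control peptide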
* = called active by the depositor; i = inactive; · = no result given; + = active, no number.

SMILES | MCL1-BIM inh | Mcl1 Bid PPI | Mcl1-Noxa inh | Pemphigus Ab inh | Mcl-1 Bim block | T cell modulator | BCLXL inh confirm | MCL1 inh confirm
CC(C)C[C@H]1C(=O)N2CCC[C@H]2[C@]2(O)O[C@](NC(=O)[C@@H]3C=C4c5cccc6[nH]c(Br)c(c56)CC4N(C)C3)(C(C)C)C(=O)N12 (stereo not given in full) | 111* | 6 | 18 | · | 0 | 750 | 24 | 28
O=C1CCCC(O)=C1N=Nc1cccc(C(=O)O)c1 | 40* | -43 | 57* | 106 | 0 | 246 | 11 | 35
CCn1cc(C(=O)N(C)c2ccccc2F)c2cc(OC)c(OC)cc2c1=O | -23 | · | · | 92 | · | 279 | · | ·
O=C(CSc1nnc(-c2ccco2)c(-c2ccco2)n1)Nc1ccccc1 | 60* | 23 | 90* | 100 | -1 | 448 | 34* | 83*
COc1cccc(F)c1C(=O)NC(=O)Nc1ccc2nc(C)oc2c1 | 119* | -45 | 23 | 110 | · | 797 | 54* | 40
Cc1ccnc(Nc2nc(-c3ccc(Cl)cc3)cs2)c1 | 52* | · | · | 105 | · | 349 | 2 | -2
Nc1ccc2nc3c(=O)n(CCc4ccccc4)c(=O)[nH]c3nc2c1 | + | -32 | -181 | 92 | · | 549 | 182* | +
CC1OC23CCCCC2C(C#N)(C(=N)O3)C1(C#N)C#N (stereo not given) | 21 | -15 | 7 | 108 | 2 | 188 | · | ·
COc1ccc(C2C=C(c3ccc(C)cc3)Nc3ncnn32)cc1 (stereo not given) | · | -113 | 9 | 102 | -3 | · | · | ·
O=C(O)C1Nc2c(Cl)cc(Cl)cc2C2C=CCC12 (stereo not given) | 105* | · | · | 100 | · | 595 | 52* | 91*
Cc1ccnn1CCC(=O)N1CCCC(Nc2ccc(C(C)C)cc2)C1 (stereo not given) | · | · | · | 99 | · | · | · | ·
CCN(c1ccc(NC(=O)COC(=O)C2CCN(c3ccc(C(F)(F)F)cn3)CC2)cc1)C(C)C | · | · | · | 110 | · | · | · | ·
O=C(NC(Cc1ccccc1)C(=O)O)/C(=C/c1ccco1)NC(=O)c1cccc(Br)c1 (stereo not given) | 51* | -68 | 11 | 100 | 2 | 0 | 16 | 34
O=C(COC(=O)COc1ccc(Br)cc1)NC1CCCC1 | · | · | · | 123 | · | 295 | · | ·
O=c1oc2c(O)c(O)cc3c(=O)oc4c(O)c(O)cc1c4c23 | 97* | 76* | 86* | 80 | 10 | 499 | 79* | 98*
CC(=O)Oc1c(Cl)cc(Cl)cc1/C=C/c1ccc2ccccc2n1 | -6 | -29 | · | 102 | -2 | 52 | · | ·
Cc1cccc(NC(=O)C(C)Sc2ncnc3sccc23)c1 (stereo not given) | · | · | · | 134 | · | · | · | ·
O=C(Cc1ccc(Br)cc1)NC1CCCCC1 | 6 | -27 | 12 | 100 | -1 | 296 | · | ·
CCOC(=O)c1ccccc1NC(=O)N1CCn2c(C)ccc2C1CC (stereo not given) | 63* | -60 | -3 | 119 | 0 | 121 | 35* | 39
COc1ccc(NC(=O)Nc2ccc3c(c2)C(=O)N([C@H](C)CO)C[C@@H](C)[C@@H](CN(C)C(=O)C2CCCCC2)OCCCC[C@H](C)O3)cc1 | · | · | · | 98 | · | · | · | ·
Cc1c(O)c2c3c(cccc3c1O)C(=O)N(c1ccccc1)C2=O | 98* | -6 | -9 | 91 | -3 | 785 | 92* | 105*
CCSC1(SCC)N=C(N)C2(C#N)C(c3ccccc3)NC3=C(CCC3)C12C#N (stereo not given) | 26 | -54 | -1 | 94 | 0 | 251 | · | ·
COc1cc(NC(C)C(=O)N2CC(C)OC(C)C2)cc(OC)c1 (stereo not given) | 82* | 1 | 25 | 110 | 6 | 623 | 16 | 15
CCN1CCC(O)(C(C(=O)OC)c2ccccc2)CC1 (stereo not given) | · | · | · | 96 | · | · | · | ·
O=C(Nc1ccc(F)c(F)c1)C1CCN(S(=O)(=O)c2cccc3nonc23)CC1 | 5 | · | · | 99 | · | 270 | · | ·
SMILES | MCL1-BIM inh | Mcl1 Bid PPI | Mcl1-Noxa inh | Pemphigus Ab inh | Mcl-1 Bim block | T cell modulator | BCLXL inh confirm | MCL1 inh confirm
Brc1ccc(C2Nc3cccc4cccc(c34)N2)o1 | 55* | -1 | 65* | 103 | -1 | 239 | 23 | 29
COc1cccc(C2C=C(c3ccc(OC)cc3OC)Nc3nnnn32)c1 (stereo not given) | 51* | -57 | 7 | 105 | -1 | 209 | 14 | 22
CCOC(=O)c1ccc(NC(=O)c2ccccc2)cc1 | 3 | 12 | 13 | 88 | 0 | 233 | · | ·
CCC(=O)OC1(C)C(=O)C=C2C=C(CCCC(=O)OC)OC=C2C1=O (stereo not given) | 86* | · | · | 98 | · | 412 | 41* | 75*
COC(=O)c1c(C(=O)OC)c2c(-c3ccccc3)cc3cccc1n32 | · | · | · | 100 | · | · | · | ·
CCOC(=O)c1sc(NC(=O)CSc2nc3c(cc2C#N)CCCCCC3)c(C#N)c1C | -12 | -6 | · | 95 | 4 | 249 | · | ·
Cc1cc(C(=O)COC(=O)c2cccnc2Cl)c(C)n1C | · | · | · | · | · | 464 | · | ·
CCNc1ccc(Br)cc(C(=O)/C=C/c2ccc3c(c2)OCO3)c1=O | 47* | -29 | 94* | 95 | 11 | 147 | -26 | -45
Fc1ccc(C2=CC(c3ccc(Br)o3)n3ncnc3N2)cc1 (stereo not given) | + | 17 | 23 | 106 | -4 | 529 | 125* | 156*

Bioassay records as filed in PubChem.
